ChEMBL document CHEMBL3784971, “Synthesis, characterization, antimicrobial and biofilm inhibitory studies of new esterquats” (Bioorg Med Chem Lett, 2016)
≈ marks a conversion by molar mass, not a printed value. Calls of active or inactive are those of the source. The calls are words filed in the database; no cut-off is given here.

Key:
Micrococcus luteus [1] = experiment: Bactericidal activity against Micrococcus luteus MTCC 2470 after 24 hrs by serial dilution method; format: functional; conditions: MTCC 2470, 24 h
Staphylococcus aureus [2] = experiment: Antimicrobial activity against Staphylococcus aureus MLS16 MTCC 2940 assessed as growth inhibition after 24 hrs by agar well diffusion method; format: functional; conditions: MLS16 MTCC 2940, 24 h
Escherichia coli [3] = experiment: Bactericidal activity against Escherichia coli MTCC 739 after 24 hrs by serial dilution method; format: functional; conditions: MTCC 739, 24 h
Staphylococcus aureus [4] = experiment: Antimicrobial activity against Staphylococcus aureus MTCC 96 assessed as growth inhibition after 24 hrs by agar well diffusion method; format: functional; conditions: MTCC 96, 24 h
Staphylococcus aureus [5] = experiment: Bactericidal activity against Staphylococcus aureus MTCC 96 after 24 hrs by serial dilution method; format: functional; conditions: MTCC 96, 24 h
Staphylococcus aureus [6] = experiment: Antibiofilm activity against Staphylococcus aureus MLS16 MTCC 2940 after 24 hrs by crystal violet staining based assay; format: functional, organism-based; conditions: MLS16 MTCC 2940, 24 h
In short: (§1)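 Biofilm inhibition tested for amine esters and esterquats. IC50 values (µg/mL) are the mean of three determinations, with ciprofloxacin as reference.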

Bacillus subtilis [7] = experiment: Antimicrobial activity against Bacillus subtilis MTCC 121 assessed as growth inhibition after 24 hrs by agar well diffusion method; format: functional; conditions: MTCC 121, 24 h
Micrococcus luteus [8] = experiment: Antimicrobial activity against Micrococcus luteus MTCC 2470 assessed as growth inhibition after 24 hrs by agar well diffusion method; format: functional; conditions: MTCC 2470, 24 h
Staphylococcus aureus [9] = experiment: Bactericidal activity against Staphylococcus aureus MLS16 MTCC 2940 after 24 hrs by serial dilution method; format: functional; conditions: MLS16 MTCC 2940, 24 h
Staphylococcus aureus [10] = experiment: Bactericidal activity against Staphylococcus aureus MLS16 MTCC 2940 assessed as increase in intracellular ROS accumulation in at 0.5 to 2 ug/mL after 24 hrs by DCFHDA staining based fluorometric assay; format: functional, organism-based
In short: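 Intracellular ROS measured in cells of mature biofilms using the general ROS fluorescent probe 2′,7′-dichlorofluorescein-diacetate (DCFH-DA), read as increase in fluorescence. Sessile cells and the supernatant were measured separately.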

Micrococcus luteus [11] = experiment: Antibiofilm activity against Micrococcus luteus MTCC 2470 after 24 hrs by crystal violet staining based assay; format: functional, organism-based; conditions: MTCC 2470, 24 h; in short: as §1
Escherichia coli [12] = experiment: Antimicrobial activity against Escherichia coli MTCC 739 assessed as growth inhibition after 24 hrs by agar well diffusion method; format: functional; conditions: MTCC 739, 24 h
Bacillus subtilis [13] = experiment: Antibiofilm activity against Bacillus subtilis MTCC 121 after 24 hrs by crystal violet staining based assay; format: functional, organism-based; conditions: MTCC 121, 24 h; in short: as §1
Bacillus subtilis [14] = experiment: Bactericidal activity against Bacillus subtilis MTCC 121 after 24 hrs by serial dilution method; format: functional; conditions: MTCC 121, 24 h
Pseudomonas aeruginosa = experiment: Antimicrobial activity against Pseudomonas aeruginosa MTCC 2453 assessed as growth inhibition after 24 hrs by agar well diffusion method; format: functional; conditions: MTCC 2453, 24 h
Raoultella planticola [15] = experiment: Bactericidal activity against Klebsiella planticola MTCC 530 after 24 hrs by serial dilution method; format: functional; conditions: MTCC 530, 24 h
Raoultella planticola [16] = experiment: Antimicrobial activity against Klebsiella planticola MTCC 530 assessed as growth inhibition after 24 hrs by agar well diffusion method; format: functional; conditions: MTCC 530, 24 h

In the case of `O=C(O)c1cn(C2CC2)c2cc(N3CCNCC3)c(F)cc2c1=O` [CIPROFLOXACIN], the MBC (Micrococcus luteus [1]) is reported as 1.9 µg/mL (≈ 5.73 µM), the MIC (Staphylococcus aureus [2]) is reported as 0.9 µg/mL (≈ 2.72 µM) and the MBC (Escherichia coli [3]) is reported as 1.9 µg/mL (≈ 5.73 µM). It also gave an MIC (Staphylococcus aureus [4]) of 0.9 µg/mL (≈ 2.72 µM), an MBC (Staphylococcus aureus [5]) of 1.9 µg/mL (≈ 5.73 µM) and an IC50 (Staphylococcus aureus [6]) of 0.4 µg/mL (≈ 1.21 µM). For the same compound, the MIC (Bacillus subtilis [7]) was 0.9 µg/mL (≈ 2.72 µM), the MIC (Micrococcus luteus [8]) was 0.9 µg/mL (≈ 2.72 µM) and the MBC (Staphylococcus aureus [9]) was 0.9 µg/mL (≈ 2.72 µM). For the same compound, the Activity (Staphylococcus aureus [10]) was “Active”, the IC50 (Micrococcus luteus [11]) was 0.6 µg/mL (≈ 1.81 µM) and the MIC (Escherichia coli [12]) was 0.9 µg/mL (≈ 2.72 µM). The IC50 (Bacillus subtilis [13]) was 0.5 µg/mL (≈ 1.51 µM), the MBC (Bacillus subtilis [14]) was 0.9 µg/mL (≈ 2.72 µM) and the MIC (Pseudomonas aeruginosa) was 0.9 µg/mL (≈ 2.72 µM). The MBC (Raoultella planticola [15]) was 1.9 µg/mL (≈ 5.73 µM) and the MIC (Raoultella planticola [16]) was 0.9 µg/mL (≈ 2.72 µM).
